Source: PubChem
DNA FID counter-1: displaces DNA intercalator in HCV helicase counter-screen; DNA fluorescent intercalator displacement, fluorescence; inhibition, % at 7.9 µM; 0.17% of 290,000 active; AID 1845;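 also: 0% = vehicle and 100% = reference compound; higher means more ethidium bromide displaced from hairpin DNA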
GPR7 antagonist: human neuropeptides B/W receptor 1 antagonism; inhibition, % at 4.4 µM; AID 1861; P48145; 1.1% of 290,000 active; GPR7-expressing cells, fluorescence antagonist assay; in the data active = inhibition above about 16%, passing the limit was not always enough;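 also: cells stimulated with the agonist NPW; 0% = agonist with vehicle and 100% = vehicle without agonist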
Target sequence (P48145 whole entry, looked up): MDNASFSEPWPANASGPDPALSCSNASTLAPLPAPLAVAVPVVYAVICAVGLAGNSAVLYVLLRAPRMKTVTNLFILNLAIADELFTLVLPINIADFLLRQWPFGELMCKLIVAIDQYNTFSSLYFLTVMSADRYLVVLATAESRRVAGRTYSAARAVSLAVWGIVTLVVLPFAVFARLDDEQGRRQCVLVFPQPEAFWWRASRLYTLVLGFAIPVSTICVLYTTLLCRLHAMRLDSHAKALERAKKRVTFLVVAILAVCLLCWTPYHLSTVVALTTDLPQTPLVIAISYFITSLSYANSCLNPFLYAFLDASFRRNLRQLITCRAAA
ZTA counter: ZTA (EBV) inhibition in EBNA-1 counter-screen; P03206; ZTA-DNA binding, fluorescence polarization; inhibition, % at 11 µM; 0.15% of 320,000 active; in the data active = inhibition above about 33%
Target sequence (P03206 whole entry, looked up): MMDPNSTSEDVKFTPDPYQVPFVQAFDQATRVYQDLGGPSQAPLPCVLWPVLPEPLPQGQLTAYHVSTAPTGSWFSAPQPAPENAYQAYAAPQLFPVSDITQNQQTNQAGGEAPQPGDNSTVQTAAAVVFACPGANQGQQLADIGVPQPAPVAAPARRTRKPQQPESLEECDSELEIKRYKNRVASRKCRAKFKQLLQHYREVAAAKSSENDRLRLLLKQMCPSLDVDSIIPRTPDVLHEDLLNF
EBNA-1 inhibitor: blocks EBNA-1 binding to DNA. EBNA-1 DNA binding, fluorescence polarization. inhibition, % at 14.8 µM. 0.34% of 300,000 active; in the data active = inhibition above about 28%
HCV NS3 hel inh: blocks Hepatitis C virus NS3 helicase unwinding; inhibition, % at 10.9 µM; NS3 helicase DNA unwinding, Cy5 molecular beacon fluorescence; 0.56% of 290,000 active; AID 1800;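 active = inhibition above the mean of all tested compounds plus 3 SD, set per campaign, cut at about 35% in these data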;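 also: 0% = DMSO wells and 100% = thioflavine S control wells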
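System: NS3 helicase fragment of HCV / Schedule: 1 h at 25 °C / Control set: DMSO alone as 0% and 110 µM thioflavine S as 100% / Reagent: Cy5/quencher beacon DNA duplex and ATP to start / Technique: Cy5 fluorescence / Replication: singlicate / Evaluation: % inhibition of end-to-start signal ratio versus controls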
NS3 hel confirm: HCV NS3 helicase inhibition, confirmation assay | NS3 helicase DNA unwinding, Cy5 molecular beacon fluorescence | 31% of 1,600 active | shares compounds with HCV NS3 hel inh | AID 1943 | inhibition, % at 10.9 µM;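 active = inhibition above the mean of all tested compounds plus 3 SD, cutoff set per campaign, cut at about 36% in these data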
DNA FID counter-2: displaces DNA intercalator in HCV helicase counter-screen; DNA fluorescent intercalator displacement, fluorescence; 4% of 1,600 active; inhibition, % at 7.9 µM; shares compounds with HCV NS3 hel inh;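 also: 0% = vehicle and 100% = reference compound; higher means more displacement of ethidium bromide from the DNA hairpin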
FID counter DR: DNA intercalator displacement in dose response | shares compounds with HCV NS3 hel inh | fluorescent intercalator displacement from DNA, fluorescence | IC50, µM | 120 tested, under 10 active | AID 2172; call rule not given here
* marks the source's active call; other numbers are inactive results; i = inactive; · = no result given; + = active, no number. Compounds with a hit are over-represented: about 2% of the library has one in this group of screens. Rule as the data show it, unless noted: active = inhibition above about 37%; inactive = the rest.

SMILES	DNA FID counter-1	GPR7 antagonist	ZTA counter	EBNA-1 inhibitor	HCV NS3 hel inh	NS3 hel confirm	DNA FID counter-2	others
CCOc1ccccc1-c1c2cc(O)c(=O)cc-2oc2cc(O)c(O)cc12	-17	-10	·	·	52*	94*	i
CCCCn1c(N)c(N(CC(C)C)C(=O)Cc2ccc3c(c2)OCCO3)c(=O)[nH]c1=O	·	·	0	-17	·	·	·
Clc1cccc(C2Nc3cccc4cccc(c34)N2)c1	0	17	2	-14	55*	-10	13
CCc1ccccc1NC(=O)CN1CCN(C(=O)C2CCN(C(=O)/C=C/c3ccccc3)CC2)CC1	·	·	4	·	·	·	·
Cc1ccc(N(C(=O)c2csnn2)C(C(=O)NC2CCCCC2)c2ccncc2)cc1 (stereo unspecified)	-18	-12	-17	12	4	·	·
CCN(C(=O)C(C)Sc1ccc(S(=O)(=O)N2CCOCC2)cn1)c1ccccc1 (stereo unspecified)	·	·	-14	·	·	·	·
CN1C(=O)Nc2cccc3cccc1c23	-9	-13	-5	6	42*	-12	6
Cc1ccc(Nc2cc(C)nn2-c2nc(C)cc(=O)[nH]2)cc1	-32	5	-1	7	39*	-3	-30
COCCOC(=O)C1=C(C)NC(=O)NC1c1ccc(-c2cc(Cl)ccc2Cl)o1 (stereo unspecified)	-47	0	0	3	43*	-20	-19
COC(=O)Cn1cnc2c(cnn2-c2ccc(C)cc2)c1=O	-6	6	5	-9	-8	·	·
COc1ccccc1N(C)S(=O)(=O)c1ccc(C(=O)Nc2nccs2)cc1	·	·	-16	·	·	·	·
COCCn1c(=NC(=O)c2sc3ccccc3c2Cl)sc2cc(S(N)(=O)=O)ccc21	5	-8	-6	2	6	·	·
O=C(Cn1c(=O)c2sccc2n(Cc2cccc([N+](=O)[O-])c2)c1=O)NCCc1ccccc1	1	-8	7	0	44*	-5	6
CCOc1cccc(C2C(C(=O)c3ccc(C)o3)=C(O)C(=O)N2Cc2ccccc2)c1 (stereo unspecified)	-34	1	·	·	62*	79*	-29	FID counter DR=>79
CCOc1ccc(C(=O)CSc2nnc3ccccn23)cc1	-6	2	4	5	3	·	·
COc1ccc(C2=NN(c3nc4ccccc4s3)C(=O)/C2=C\N(C)C)cc1	-33	-11	15	11	47*	18	-5
CCOc1ccc(NC(c2ccccc2)P(=O)(OC)OC)cc1 (stereo unspecified)	-20	-13	-12	-4	19	·	·
CC(C)CSC1=NSC2=NC(=O)/C(=C\c3cccs3)C(=N)N12	-6	-2	0	0	37*	53*	12
CNc1ccc(Br)cc(C(=O)/C=C/c2ccc(OC)cc2OC)c1=O	-19	-7	4	-2	33	·	·
COc1ccc(S(=O)(=O)N2CCN(CCC(=O)Nc3ccccc3F)CC2)cc1	-3	2	-14	0	-5	·	·
CCN1CCN(CCCNC(=O)C2CCN(c3nnc(-n4cccc4)s3)CC2)CC1	8	-1	-1	-2	-21	·	·
CC(c1nc2ccccc2c(=O)[nH]1)N1CCCN(S(=O)(=O)c2ccc(F)cc2)CC1 (stereo unspecified)	·	·	-6	·	·	·	·
COc1cccc(OCCOc2ccc(/C=C3\C(=N)N4N=C(S(C)(=O)=O)SC4=NC3=O)cc2OC)c1	5	23	·	·	48*	53*	21
Cc1ccccc1C(=O)Nc1nnc(S(=O)(=O)N2CCCCC2)s1	-16	-3	-3	2	-1	·	·
CCOC(=O)CC1C(=O)NCCN1C(=O)c1ccc(Cl)c(Cl)c1 (stereo unspecified)	-6	-17	5	5	11	·	·
SMILES	DNA FID counter-1	GPR7 antagonist	ZTA counter	EBNA-1 inhibitor	HCV NS3 hel inh	NS3 hel confirm	DNA FID counter-2	others
Cc1nnc(-c2ccco2)c2cn(-c3cccc(Br)c3)nc12	-10	-12	4	0	39*	4	9
N#CCSc1nc2sccc2c(=O)n1-c1ccccc1	-17	-15	-15	4	37*	-16	6
C/C(=C\C(=O)c1ccc(Cl)cc1)Nc1ccc(Br)cc1	2	-4	-10	3	47*	0	8
O=C(O)c1ccc([N+](=O)[O-])c2c1C(=O)c1ccccc1C2=O	·	·	6	-7	·	·	·
O=C1OC(c2ccc(Br)cc2)=N/C1=C\c1ccco1	-25	-9	1	-7	47*	-6	16
Cc1ccccc1C(=O)N(Cc1cccs1)C1CCS(=O)(=O)C1 (stereo unspecified)	-6	-11	8	-3	3	·	·
Cc1cc(Cl)ccc1Oc1ccccc1C(=O)CC#N	-8	-6	-6	-6	37*	53*	9	FID counter DR=>79
COc1cc(NC(=O)CSc2ccc(-c3ccco3)nn2)cc(OC)c1	-27	-15	-8	10	36*	-12	0
COCCNC(=O)c1c[nH]n2c(=O)cc(C3CCN(C(=O)OC(C)(C)C)CC3)nc12	-58	-2	-3	-5	41*	-8	-27
Cc1cccc(N=C2NC(=O)S/C2=C\c2ccco2)c1	-1	-5	-16	-5	37*	0	20
CNc1ccc(Br)cc(C(=O)/C=C/c2cccc(OC)c2)c1=O	-18	-4	0	10	44*	54*	15	FID counter DR=>79
CC1CN(C(=O)CCC(=O)NCc2ccc(Cl)cc2)c2ccccc2S1 (stereo unspecified)	-38	0	-15	3	-2	·	·
CCn1cc(CN2CCC(C(=O)Nc3ccc(Oc4cccnc4)cc3)CC2)cn1	7	-19	-3	-1	2	·	·
CCOC(=O)/C(C(=Nc1ccccc1)Nc1ccccc1)=C(\C)O	-14	-11	5	-6	0	·	·
C=CCNc1nc2ccccc2nc1NS(=O)(=O)c1ccc(Cl)cc1	-32	-14	-10	-4	36*	32	-25
CC(C)CC(NC(=O)C1CCC(C)CC1)C(=O)NCc1cccnc1 (stereo unspecified)	-9	-3	-12	-13	-1	·	·
O=C(c1cccc(F)c1)N1CCN(C(=O)C(c2ccccc2)c2ccccc2)CC1	-38	0	12	-10	2	·	·
Cc1cc(NS(=O)(=O)c2ccc(NC(=O)c3c(F)c(F)c(F)c(F)c3F)cc2)nc(C)n1	-11	-2	-5	-7	5	·	·
